From ChEMBL document CHEMBL1138098, “Novel 1,4-benzodiazepine-2,5-diones as Hdm2 antagonists with improved cellular activity” (Bioorg Med Chem Lett, 2006) come the findings set out here.

For experiment [1], the system named is JAR. The experiment can be described thus: Induction of PIG3 production in JAR cells at 1.1 uM. Format: functional, Homo sapiens. The method, boiled down:
(§1)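 JAR cells were treated with compound at 1.1, 3.3, 10 or 30 μM. PIG-3 protein was measured by ELISA and normalized to cellular protein, reported as ng/mg.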

The test system of experiment [2] is JAR. Put plainly: Induction of PIG3 production in JAR cells at 3.3 uM. The format is functional, Homo sapiens. The method, boiled down: as §1
Experiment [3] concerns JAR. Put plainly: Induction of PIG3 production in JAR cells at 10 uM. Format: functional, Homo sapiens. In short, it runs like this:
as §1

The test system of experiment [4] is JAR. Put plainly: Induction of PIG3 production in JAR cells at 30 uM. The format is functional, Homo sapiens. The method, boiled down:
as §1

Experiment [5] addresses E3 ubiquitin-protein ligase Mdm2 (Homo sapiens, UniProt Q00987). The experiment can be described thus: Inhibition of p53-Hdm2 interaction by FP assay.

Sequence of E3 ubiquitin-protein ligase Mdm2 (Q00987 whole entry): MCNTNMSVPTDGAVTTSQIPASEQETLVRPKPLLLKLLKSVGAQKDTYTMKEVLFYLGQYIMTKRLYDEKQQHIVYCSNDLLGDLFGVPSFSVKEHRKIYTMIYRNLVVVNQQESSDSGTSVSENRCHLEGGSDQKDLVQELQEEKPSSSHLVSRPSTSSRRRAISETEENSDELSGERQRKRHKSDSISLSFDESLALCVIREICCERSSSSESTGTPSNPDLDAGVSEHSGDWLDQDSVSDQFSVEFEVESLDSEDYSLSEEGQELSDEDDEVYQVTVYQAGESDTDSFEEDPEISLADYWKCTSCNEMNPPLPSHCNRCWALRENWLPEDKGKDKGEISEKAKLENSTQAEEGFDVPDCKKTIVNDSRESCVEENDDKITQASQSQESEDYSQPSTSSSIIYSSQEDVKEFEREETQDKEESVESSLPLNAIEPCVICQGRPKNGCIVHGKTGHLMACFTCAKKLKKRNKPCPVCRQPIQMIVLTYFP

For the compound `CC(c1ccc(Cl)cc1N)N1C(=O)c2cc(I)ccc2N(CCCCC(=O)O)C(=O)[C@@H]1c1ccc(Cl)cc1` (stereo not given in full), the Activity with JAR [1] is 44 ng/mg; in the experiment on JAR [2], 77 ng/mg.
As for `Nc1cc(Cl)ccc1CN1C(=O)c2cc(I)ccc2N(CCCCC(=O)O)C(=O)[C@@H]1c1ccc(Cl)cc1`, the Activity with JAR [3] was 196 ng/mg; in the experiment with JAR [1], 47 ng/mg; in the experiment on JAR [2] it was 74 ng/mg.
With `C[C@H](c1cc(O)c(Cl)cc1N)N1C(=O)c2cc(I)ccc2N(CCN2CCOCC2)C(=O)[C@@H]1c1ccc(Cl)cc1`, the figures for the Activity with JAR [3], in the experiment with JAR [1] and in the experiment with JAR [2] were 111 ng/mg, 34 ng/mg and 54 ng/mg, respectively.
For `COCCOCCN1C(=O)[C@H](c2ccc(Cl)cc2)N([C@H](C)c2ccc(Cl)cc2N)C(=O)c2cc(I)ccc21` the same measures were 375 ng/mg, 78 ng/mg and 218 ng/mg.
In the case of `C[C@H](c1cc(F)c(Cl)cc1N)N1C(=O)c2cc(I)ccc2N(CCN2CCOCC2)C(=O)[C@@H]1c1ccc(Cl)cc1`, the Activity with JAR [3] is given as 313 ng/mg; with JAR [1], 37 ng/mg; in the experiment with JAR [2], 110 ng/mg.
`CN(C)CCCN1C(=O)[C@H](c2ccc(Cl)cc2)N(Cc2ccc(Cl)cc2N)C(=O)c2cc(I)ccc21`: the Activity in the experiment on JAR [3] is listed as -92 ng/mg; with JAR [1], 36 ng/mg; in the experiment with JAR [2], 68 ng/mg.
The corresponding values for `C[C@H](c1ccc(Cl)cc1N)N1C(=O)c2cc(I)ccc2N(CCN2CCOCC2)C(=O)[C@@H]1c1ccc(Cl)cc1` are 395 ng/mg, 79 ng/mg and 234 ng/mg.
Turning to `CN(C)CCCCN1C(=O)[C@H](c2ccc(Cl)cc2)N(Cc2ccc(Cl)cc2N)C(=O)c2cc(I)ccc21`, the Activity with JAR [3] is given as -136 ng/mg; with JAR [1], 32 ng/mg; in the experiment on JAR [2], 79 ng/mg.
As to `CC(c1ccc(Cl)cc1)N1C(=O)c2cc(I)ccc2N(CCCCC(=O)O)C(=O)[C@@H]1c1ccc(Cl)cc1` (stereo not given in full), the Activity in the experiment with JAR [3] was 208.7 ng/mg; in the experiment on JAR [1], 60 ng/mg; in the experiment on JAR [2] it was 79.7 ng/mg; in the experiment on JAR [4], 484.3 ng/mg.
For the compound `CN1CCN(CCCCN2C(=O)[C@H](c3ccc(Cl)cc3)N(Cc3ccc(Cl)cc3N)C(=O)c3cc(I)ccc32)CC1`, the Activity with JAR [3] amounted to 32 ng/mg; in the experiment with JAR [1] it was 43 ng/mg; in the experiment with JAR [2], 125 ng/mg.
For `Nc1cc(Cl)ccc1CN1C(=O)c2cc(I)ccc2N(CCCN2CCOCC2)C(=O)[C@@H]1c1ccc(Cl)cc1` the same measures were 375 ng/mg, 55 ng/mg and 184 ng/mg.
What is called IC50 is the concentration at which inhibition is half-maximal. Lower therefore signals greater potency. As for `C=CCOc1cc(Cl)ccc1CN1C(=O)c2cc(I)ccc2N(CCOCCOC)C(=O)[C@@H]1c1ccc(Cl)cc1`, the IC50 in experiment [5] is greater than 12.5 µM.
Consider `CN1CCN(CCCN2C(=O)[C@H](c3ccc(Cl)cc3)N(Cc3ccc(Cl)cc3N)C(=O)c3cc(I)ccc32)CC1`, for which the results for the Activity with JAR [3], with JAR [1] and in the experiment on JAR [2] were 385 ng/mg, 57 ng/mg and 198 ng/mg, respectively.
The corresponding values for `COCCOCCN1C(=O)[C@H](c2ccc(Cl)cc2)N(Cc2ccc(Cl)cc2O)C(=O)c2cc(I)ccc21` are 99 ng/mg, 62.3 ng/mg and 74 ng/mg.
